These results are taken from ChEMBL document CHEMBL1122039, “Design of more potent and selective antagonists of the antidiuretic responses to arginine-vasopressin devoid of antidiuretic agonism” (J Med Chem, 1982).

Numbered stars: 1 amine (or outer) side, 2 acyl side, 3 side chain; on linkers, the order of the positions; unused ones are H or OH. Bridge positions count the residues as written; N and C are the ends. Peptide text beside a SMILES is read from it. X1 = O=C(CC1(S[*:2])CCCCC1)[*:1]

For test [1], the species on record is Rattus norvegicus. Briefly: In vitro anti-oxytocic activity in rat uterus (no Mg2+). Type of test: functional. The conditions noted are these: read-out: pA2 (converted).
The species named for test [2] is Rattus norvegicus. Kind of test: In vitro anti-oxytocic activity in rat uterus (0.5 mM Mg2+). The following applies: read-out: pA2 (converted). Type of test: functional.
Test [3] in a line: ED ratio (anti-vasopressor ED/antiantidiuretic ED) of the compound. Type of test: functional, Urine.
Test [4] in a line: Selectivity ratio for antioxyticic potency to antidiuretic potency. Type of test: functional, Urine.
Test [5] in a line: ED ratio (anti-oxytocic ED/antiantidiuretic ED) of the compound. Type of test: functional, Urine.
The species named for test [6] is Rattus norvegicus. Kind of test: Antiantidiuretic activity in rats. Type of test: functional, organism-based. The conditions noted are these: Urine, read-out: pA2 (converted). Summed up: (§1)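 Antidiuretic assay in rats under ethanol anesthesia. Antagonist given at two doses, a high and a low one. The USP posterior pituitary standard was injected 20 min later, or 10 min later for non-agonist analogues.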

The species entered for test [7] is Rattus norvegicus. Briefly: Effective dose required for anti-oxytocic activity in rat uterus. Type of test: functional.
Test [8] concerns Rattus norvegicus. Briefly: In vivo anti-oxytocic activity in rat uterus. Type of test: functional, organism-based. The following applies: read-out: pA2 (converted).
For test [9], the species on record is Rattus norvegicus. Kind of test: Antivasopressor activity in rats. Type of test: functional, organism-based. The following applies: read-out: pA2 (converted). Summed up: (§2)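 Intravenous vasopressor assay in phenoxybenzamine-treated rats under urethane anesthesia, with the USP posterior pituitary standard as agonist. Antagonist given at a high and a low dose.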

A short description of test [10]: Selectivity ratio for anti-vasopressor potency to antidiuretic potency. Type of test: functional, Urine.
The species named for test [11] is Rattus norvegicus. Kind of test: Effective dose required for antiantidiuretic activity in rats. Type of test: functional, Urine. The gist of the method:
as §1

The species entered for test [12] is Rattus norvegicus. Briefly: Effective dose required for anti-vasopressor activity in phenoxybenzamine-treated rats under urethane anesthesia. Type of test: functional. Summed up:
as §2

With `CC(C)[C@@H]1NC(=O)[C@H](Cc2ccccc2)NC(=O)CNC(=O)CC2(CCCCC2)SSC[C@@H](C(=O)N2CCC[C@H]2C(=O)N[C@@H](CCCN=C(N)N)C(=O)NCC(N)=O)NC(=O)[C@H](CC(N)=O)NC1=O` (GFVNCPRG-NH2; linker N-5 via X1), the Kb was 2880 nM in the test filed under Rattus norvegicus [1] and above 20000 nM in the test filed under Rattus norvegicus [2].
Turning to `CC(C)[C@@H]1NC(=O)[C@H](Cc2ccccc2)NC(=O)[C@@H](Cc2ccc(O)cc2)NC(=O)CC2(CCCCC2)SSC[C@@H](C(=O)N2CCC[C@H]2C(=O)N[C@@H](CCCN=C(N)N)C(=O)NCC(N)=O)NC(=O)[C@H](CC(N)=O)NC1=O`, the ED ratio in test [3] amounted to 0.13; in test [5] it was 3.1. The Selectivity in [4] and in test [10] was 1 throughout. Moreover, the Kb in the test listed under Rattus norvegicus [1] is 7.76 nM; in the test listed under Rattus norvegicus [2], 16.6 nM; in the test filed under Rattus norvegicus [6], 30.9 nM; with Rattus norvegicus [8], 97.7 nM; in the test filed under Rattus norvegicus [9], 3.89 nM. The Effective dose in the test filed under Rattus norvegicus [7] stood at 6.9 nM/kg.
Regarding `CC(C)[C@@H]1NC(=O)[C@H](Cc2ccccc2)NC(=O)[C@@H](C(C)C)NC(=O)CC2(CCCCC2)SSC[C@@H](C(=O)N2CCC[C@H]2C(=O)N[C@@H](CCCN=C(N)N)C(=O)NCC(N)=O)NC(=O)[C@H](CC(N)=O)NC1=O`, the figures for the ED ratio in test [3] and in test [5] were 12 and 96, respectively. For the same molecule, the Selectivity in test [4] worked out at 31; in test [10], 92. Besides, the Effective dose in the test filed under Rattus norvegicus [11] was 2.3 nM/kg; in the test filed under Rattus norvegicus [7], 220 nM/kg; in the test listed under Rattus norvegicus [12] it was 27 nM/kg. Besides, the Kb in the test listed under Rattus norvegicus [1] is 12.6 nM; in the test filed under Rattus norvegicus [2], 129 nM; in the test listed under Rattus norvegicus [6], 33.1 nM; in the test on Rattus norvegicus [8], 3240 nM; in the test listed under Rattus norvegicus [9], 389 nM.
`CC(C)[C@@H]1NC(=O)[C@H](Cc2ccccc2)NC(=O)[C@@H](Cc2ccccc2)NC(=O)CC2(CCCCC2)SSC[C@@H](C(=O)N2CCC[C@H]2C(=O)N[C@@H](CCCN=C(N)N)C(=O)NCC(N)=O)NC(=O)[C@H](CC(N)=O)NC1=O`: the Effective dose in the test listed under Rattus norvegicus [11] amounted to 0.67 nM/kg; in the test filed under Rattus norvegicus [7] it was 8.9 nM/kg; in the test listed under Rattus norvegicus [12] it was 0.58 nM/kg. The Kb was 8.51 nM in the test listed under Rattus norvegicus [6], 120 nM in the test on Rattus norvegicus [8] and 8.71 nM in the test listed under Rattus norvegicus [9].
`CC(C)[C@@H]1NC(=O)[C@H](Cc2ccccc2)NC(=O)[C@@H](CCCN=C(N)N)NC(=O)CC2(CCCCC2)SSC[C@@H](C(=O)N2CCC[C@H]2C(=O)N[C@@H](CCCN=C(N)N)C(=O)NCC(N)=O)NC(=O)[C@H](CC(N)=O)NC1=O`: the Effective dose in the test listed under Rattus norvegicus [11] was above 90 nM/kg; in the test filed under Rattus norvegicus [12] it was around 260 nM/kg. Also, the Kb in the test listed under Rattus norvegicus [1] is above 10000 nM; in the test listed under Rattus norvegicus [6], above 1260 nM; in the test listed under Rattus norvegicus [9], 3980 nM.
On to `CC[C@@H](C)[C@H]1NC(=O)CC2(CCCCC2)SSC[C@@H](C(=O)N2CCC[C@H]2C(=O)N[C@@H](CCCN=C(N)N)C(=O)NCC(N)=O)NC(=O)[C@H](CC(N)=O)NC(=O)[C@H](C(C)C)NC(=O)[C@H](Cc2ccccc2)NC1=O`, for which the results for the Effective dose in the test listed under Rattus norvegicus [11], in the test filed under Rattus norvegicus [7] and in the test filed under Rattus norvegicus [12] were 0.7 nM/kg, 44 nM/kg and 8.2 nM/kg, respectively. Besides, the Kb is 10.5 nM in the test listed under Rattus norvegicus [1], 10.5 nM in the test listed under Rattus norvegicus [6], 617 nM in the test on Rattus norvegicus [8] and 115 nM in the test filed under Rattus norvegicus [9].
For the molecule `CC(C)[C@@H]1NC(=O)[C@H](Cc2ccccc2)NC(=O)[C@@H](Cc2ccc(O)cc2)NC(=O)CC2(CCCCC2)SSC[C@@H](C(=O)N2CCC[C@H]2C(=O)N[C@H](CCCN=C(N)N)C(=O)NCC(N)=O)NC(=O)[C@H](CC(N)=O)NC1=O`, the Effective dose in the test listed under Rattus norvegicus [11] was 6.3 nM/kg; in the test filed under Rattus norvegicus [7] it was 8.1 nM/kg; in the test filed under Rattus norvegicus [12] it was 0.6 nM/kg. Moreover, the Kb is 10.2 nM in the test filed under Rattus norvegicus [1]; 16.6 nM in the test listed under Rattus norvegicus [2]; 93.3 nM in the test filed under Rattus norvegicus [6]; 117 nM with Rattus norvegicus [8]; 8.91 nM in the test listed under Rattus norvegicus [9].
For `CC(C)[C@@H]1NC(=O)[C@H](Cc2ccccc2)NC(=O)[C@H](Cc2ccc(O)cc2)NC(=O)CC2(CCCCC2)SSC[C@@H](C(=O)N2CCC[C@H]2C(=O)N[C@@H](CCCN=C(N)N)C(=O)NCC(N)=O)NC(=O)[C@H](CC(N)=O)NC1=O`, the Kb was 45.7 nM in the test filed under Rattus norvegicus [1], 49 nM in the test filed under Rattus norvegicus [2], 339 nM in the test with Rattus norvegicus [8] and 10.7 nM in the test filed under Rattus norvegicus [9]. In addition, the Effective dose in the test listed under Rattus norvegicus [7] worked out at 26 nM/kg.
As to `CC(C)C[C@H]1NC(=O)CC2(CCCCC2)SSC[C@@H](C(=O)N2CCC[C@H]2C(=O)N[C@@H](CCCN=C(N)N)C(=O)NCC(N)=O)NC(=O)[C@H](CC(N)=O)NC(=O)[C@H](C(C)C)NC(=O)[C@H](Cc2ccccc2)NC1=O`, the ED ratio in [3] was 22; in test [5], 51. Further, the Selectivity in [4] came to 16; in test [10] it was 170. For the same molecule, the values for the Effective dose in the test filed under Rattus norvegicus [11], in the test listed under Rattus norvegicus [7] and in the test listed under Rattus norvegicus [12] were 1.2 nM/kg, 61 nM/kg and 26 nM/kg, respectively. Also, the Kb in the test filed under Rattus norvegicus [1] is 47.9 nM; in the test listed under Rattus norvegicus [2] it was 41.7 nM; in the test filed under Rattus norvegicus [6] it was 16.2 nM; in the test with Rattus norvegicus [8] it was 891 nM; in the test filed under Rattus norvegicus [9] it was 355 nM.
On to `CC(C)[C@@H]1NC(=O)[C@H](Cc2ccccc2)NC(=O)[C@@H](C)NC(=O)CC2(CCCCC2)SSC[C@@H](C(=O)N2CCC[C@H]2C(=O)N[C@@H](CCCN=C(N)N)C(=O)NCC(N)=O)NC(=O)[C@H](CC(N)=O)NC1=O`, for which the Kb in the test filed under Rattus norvegicus [1] was 692 nM; in the test listed under Rattus norvegicus [2], 9770 nM; in the test listed under Rattus norvegicus [9], 1620 nM. The molecule further returned an Effective dose in the test filed under Rattus norvegicus [12] of 177 nM/kg.
